# Screening results from PubChem BioAssay.
# Hits are enriched below; roughly 1.5% of the tested compounds scored in any of these assays.
# HCV core dimer – blocks dimerization of HCV core protein; TR-FRET GST/Flag-core106 dimerization, 1536-well; inhibition, % at 5 µM; 0.33% of 300,000 active;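 active means inhibition above the mean of all tested compounds plus 3 SD, set per screening campaign, cut at about 45% in these data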
#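 test system = GST/Flag-tagged HCV core106 proteins | probe or stimulus = Eu donor and XL665 acceptor anti-tag antibodies | times = compound-protein-antibody incubation 4 h at 22.5 °C | signal = TR-FRET, excitation 340 nm, emission 617 and 671 nm | measure = percent inhibition of core106 dimerization signal | controls = wells lacking GST-core106 and wells with excess unlabelled core106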
# CendR NRP1 mod – modulators of CendR peptide binding to human neuropilin-1 | O14786 | FAM-RPARPAR peptide binding to NRP-1, fluorescence polarization | inhibition, % at 25 µM | 0.85% of 360,000 active;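 active means inhibition or corrected inhibition above about 18%, plus a signal ratio from 0.5 to 1.5, limit read from the data, passing the limit was not always enough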
# MEX-5 binding – C. elegans MEX-5 TCR-2 RNA binding activity; MEX-5/FITC-TCR2 RNA binding, fluorescence polarization; hits give low values; activity score (negative = inhibition of binding), % at 10 µM; 0.38% of 300,000 active; AID 1832;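 active means inhibition past about -25% in most replicates, and total fluorescence under double the plate's negative control median, limit read from the data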;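 further: 0% = DMSO and -100% = 5 µM competing unlabeled TCR2 RNA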
# Target sequence (Q9XUB2 whole entry, looked up): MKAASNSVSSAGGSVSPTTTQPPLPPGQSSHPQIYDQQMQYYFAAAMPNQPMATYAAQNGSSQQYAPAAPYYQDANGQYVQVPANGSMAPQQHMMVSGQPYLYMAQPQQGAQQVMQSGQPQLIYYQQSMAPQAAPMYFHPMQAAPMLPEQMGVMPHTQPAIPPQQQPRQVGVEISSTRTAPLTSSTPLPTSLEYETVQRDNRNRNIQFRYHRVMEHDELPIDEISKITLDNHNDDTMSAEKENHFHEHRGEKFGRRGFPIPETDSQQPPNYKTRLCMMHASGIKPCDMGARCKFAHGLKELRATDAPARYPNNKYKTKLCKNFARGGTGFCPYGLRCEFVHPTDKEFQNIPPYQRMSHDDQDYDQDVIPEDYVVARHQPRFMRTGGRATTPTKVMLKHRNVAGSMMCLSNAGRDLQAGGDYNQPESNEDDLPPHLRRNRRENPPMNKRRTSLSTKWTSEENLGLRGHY
# DNA FID counter – counter-screen for HCV NS3 helicase inhibitors: DNA intercalator displacement; DNA fluorescent intercalator displacement, fluorescence; inhibition, % at 7.9 µM; 0.17% of 290,000 active; AID 1845; in the data active means inhibition above about 37%;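 further: 0% = vehicle and 100% = reference compound; higher means more ethidium bromide displaced from hairpin DNA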
# * hit, by the source's call; ? = inconclusive; . = not tested or not shown.
SMILES,HCV core dimer,CendR NRP1 mod,MEX-5 binding,DNA FID counter
Cc1ccc(S(=O)(=O)Nc2ccccc2NS(=O)(=O)c2ccc(C)cc2)cc1,.,1.5,.,.
COc1ccc2c(c1)C(=O)C1NC(=O)NC(=O)C1(Br)N2 (stereo unspecified),.,10.9,.,.
COc1ccc(-c2csc(N)n2)cc1,-2.8,31.4*,1.5,8.8
O=C(Cn1nnc(-c2ccc(F)cc2)n1)Nc1cccc(S(=O)(=O)N2CCCC2)c1,.,3.9,.,.
CCN1C(=O)/C(=C\c2cn(-c3ccccc3)nc2-c2cccnc2)SC1=S,.,35.6*,-8.9,-7.9
CSc1nnc(-c2ccco2)c(-c2ccco2)n1,15.7,29.1*,-10.8,-10.2
CC(OC(=O)CCSc1ccccc1)C(=O)Nc1ccc(S(N)(=O)=O)cc1 (stereo unspecified),1.7,5.3,0.4,.
COc1ccc(C(=O)Nc2ccc(Cl)cc2C(=O)N2CCCC(C)C2)cc1 (stereo unspecified),-0.2,23.8*,-1.6,-18.3
CCOC(=O)[C@@H]1[C@H]2COc3ccccc3[C@@H]2N2C(=O)N(c3ccc(Cl)cc3)C(=O)[C@]12C,2.7,30.2*,1.9,-33.9
COc1cc2ccccc2ccc1=NO,.,-10.5,.,.
Cc1ccc2nc(SCc3nnc(-c4ccccc4Br)o3)[nH]c2c1,1.9,33.3*,-4.6,-17.6
CCN(CC)c1ncnc2c1ncn2[C@H]1CN(CCOC)C[C@@H](CO)O1,.,1.7,.,.
CC1(C(=O)NCc2ccccc2)CSCC(=O)N1Cc1cccs1 (stereo unspecified),.,16.3,.,.
COc1ccc(-c2cc(C)no2)cc1S(=O)(=O)NCc1cccc(C)c1,-2.4,35.6*,3.1,-22.8
COc1ccc(/C=C/C(=O)OC2CCCN(C)C2)cc1 (stereo unspecified),-2.7,-3.1,0.7,9.7
CCOC(=O)[C@]12CCCC=C1N(CCC1=CCCCC1)C(=O)[C@H](CC(=O)NCc1cccc3ccccc13)C2,.,-2.6,.,.
CC1=C(C(=O)N(C)C)CC(CC(=O)NC2CCCCC2)C(=O)N1CCCN1CCCC1=O (stereo unspecified),.,8.6,.,.
CC1(C(=O)Nc2ccc3[nH]ncc3c2)CCN1C(=O)C/C=C/c1ccccc1 (stereo unspecified),.,-5.1,.,.
CCOC(=O)c1c(N)nn(C(=O)C(C)C)c1-c1ccccc1,-1.1,21.8*,-2.9,-1.4
Cc1cc2c(cc1S(=O)(=O)NC1CCCCC1C)OCC(=O)N2 (stereo unspecified),0.1,39.5*,3.1,-8.2
COc1ccc(C(O)c2ncc(-c3ccc4ccccc4c3)[nH]2)cc1F (stereo unspecified),.,-22.1,.,.
CC1(C)CCCN(C(=O)c2coc(=O)c(Br)c2)C1,.,-63.6,-27.6*,0.8
CN(CCOc1ccc(Cl)cc1)c1ccc(S(=O)(=O)N2CCCCC2)cn1,8.4,18.7*,.,-4.1
COc1ccc(CCN=C(N)NS(=O)(=O)c2cccs2)cc1OC,1.3,20.0*,0.1,-1.9
O=C(Nc1ccc2c(c1)OCCO2)C(c1ccccc1)n1c(=O)c(-c2cc3ccccc3[nH]2)nc2ccccc21 (stereo unspecified),.,12.5,.,.
SMILES,HCV core dimer,CendR NRP1 mod,MEX-5 binding,DNA FID counter
Cc1cccc(N2CCN(C(=S)Nc3ccc4nc(N5CCN(C)CC5)cc(C)c4c3)CC2C)c1 (stereo unspecified),4.9,0.0,-0.8,47.2*
Cc1ccc(S(=O)(=O)n2nc(OC(=O)c3ccccc3C)cc2N)cc1,11.3,-5.7,0.1,-21.4
O=C(NN1C(=O)c2ccccc2NC1c1ccco1)c1ccc([N+](=O)[O-])cc1 (stereo unspecified),-2.7,2.7,-0.4,8.6
Cc1cccc(C)c1NC(=O)C(C1CC1)n1c(=O)c(-c2cc3ccccc3[nH]2)nc2ccccc21 (stereo unspecified),.,-9.0,.,.
COc1ccc(CNCCC(c2ccccc2)c2ccc(OC(C)C)cc2)cc1OC (stereo unspecified),4.0,5.3,0.7,18.7
C=CCN(C(=O)c1csnn1)C(C(=O)NCc1ccccc1)c1c(F)cccc1Cl (stereo unspecified),0.7,26.8*,-0.7,-29.1
CCN1/C(=C2/SC(=S)N(NC(C)=O)C2=O)Sc2ccc(OC)cc21,-10.0,12.3,-46.3*,-6.4
O=C(O)C1Nc2ccc(Br)cc2C2C=CCC12 (stereo unspecified),23.4,-4.3,-29.7*,-12.3
COCCCn1cc(CN2CC(N3CCN(C4CCN(C)CC4)CC3)CS2(=O)=O)nn1 (stereo unspecified),.,2.7,.,.
CCNc1cc2oc(=O)c(CN3CCOCC3)c(C)c2cc1C,1.8,24.9*,.,-3.8
CCOc1ccc(N=Cc2ccc([N+](=O)[O-])cc2)c(O)c1,.,-2.8,.,.
COc1ccc(-c2cc(C(F)(F)F)nc(SCC(=O)Nc3cc(C)on3)n2)cc1OC,-2.6,39.0*,1.8,-2.9
Cc1nc(C(F)(F)F)ccc1C(=O)N1CCC1(C)C(=O)NS(=O)(=O)c1ccc(C(C)(C)C)cc1 (stereo unspecified),.,6.1,.,.
O=C1CSC(=S)N1/N=C/c1ccc(Cl)c([N+](=O)[O-])c1,64.9*,.,?,-1.9
CS(=O)(=O)Nc1ccc(C(=O)Nc2ccccc2-c2ccccc2)cc1,2.5,26.6*,-2.5,-13.3
CCCCc1n[nH]c(=S)n1Cc1ccc(C)cc1,-4.5,27.2*,0.2,-21.4
O=C(Nc1nnc(SCc2ccccc2)s1)C1=COCCO1,3.2,24.3*,3.6,.
Cc1nc2sccn2c(=O)c1S(=O)(=O)N1CCN(c2ccccc2F)CC1,.,0.6,.,.
Cc1ccc(NC(=O)CSc2nnc(-c3ccco3)c(-c3ccco3)n2)cc1,50.6*,-0.3,-5.3,-5.8
CC1(C(=O)NS(=O)(=O)c2ccccc2C(F)(F)F)CCN1C(=O)CCc1ccccc1 (stereo unspecified),.,-2.1,.,.
CCOC(=O)[C@]12CCCC=C1N(Cc1cccc3ccccc13)C(=O)[C@H](CC(=O)N1CCN(C(=O)C3CC3)CC1)C2,.,-12.3,.,.
CCCCNC(=O)C1c2ccccc2OCC(=O)N1Cc1ccccc1 (stereo unspecified),.,-1.7,.,.
Oc1ccc(C2C[C@H]3CC[C@@H]2C3)cc1O (stereo partly specified),-3.1,-0.3,-65.1*,1.3
Oc1ccc(-c2nccc(-c3ccc(Cl)cc3Cl)n2)cc1,3.3,40.2*,0.3,-3.9
Cc1ccc(NC(=O)c2ccc(-n3cccn3)c([N+](=O)[O-])c2)cc1,1.6,0.0,-3.9,4.7
SMILES,HCV core dimer,CendR NRP1 mod,MEX-5 binding,DNA FID counter
CCN1CCN(c2ccc(NC(=O)CCc3c(C)nc4c(-c5ccccc5)c(C)nn4c3C)cc2)CC1,4.6,-22.7,-5.0,41.0*
COc1ccc(C(=O)N2CCC(C(=O)NCc3ccccn3)CC2)cc1,-7.7,34.8*,1.9,-2.0
O=C(O)C1=C[C@@H](c2ccc(C(F)(F)F)cc2)C[C@@H](OCCCCO)O1,7.1,27.5*,0.2,.
C=CCN1C(=O)/C(=C2/Sc3ccc(OC)cc3N2CC)SC1=S,2.3,-23.8,-39.8*,-0.1
COc1ccccc1NC(=S)N(Cc1ccco1)Cc1cc2cccc(C)c2[nH]c1=O,-4.1,39.5*,2.8,-9.7
CCCCN(C)C(=S)Nc1ccc2nc(N3CCN(CC)CC3)cc(C)c2c1,1.1,14.8,1.1,16.0
COc1ccc(CNC[C@H]2O[C@@H](n3ccc(=O)[nH]c3=O)[C@H](O)[C@@H]2O)cc1OC,.,3.5,.,.
O=C(Nc1cc(Cl)ccc1Cl)c1cc(-c2ccco2)on1,24.1,-23.0,0.6,-3.2
O=C1N=c2ccc([N+](=O)[O-])cc2=C1c1sc(=O)[nH]c1O,-0.6,-11.6,-59.1*,9.8
[O-][n+]1cccc2cccc(O)c21,.,3.2,.,.
COc1ccc(CCNC(=O)c2c(O)c3cccc4c3n(c2=O)CC4)cc1OC,3.0,44.3*,-0.3,.
